Series [1] is described as follows: Cytotoxicity against HEK293 cells assessed as reduction in cell viability incubated for 16 hrs by MTT assay. It is filed as toxicity, cell-based. As to conditions: human.
The test system of series [2] is HCT-116. The experiment in a line: Anticancer activity against human HCT-116 cells assessed as inhibition of cell viability incubated for 16 hrs by MTT assay. Type of series: functional, cell-based. The settings on record: HCT-116, 16 h. (In general: Tetrazolium assays rely on reduction of a dye to a coloured formazan, in cell work by metabolically active cells.)

In series [3] the test system is HCT-116. The experiment in a line: Induction of ROS production in human HCT-116 cells assessed as deterioration of mitochondrial length and area at 1 uM incubated for 16 hrs in presence of CellLight Mitochondria-GFP by confocal microscopy analysis. Type of series: functional, cell-based. The gist of the method: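 HCT116 cells transfected with CellLight Mitochondria-GFP, treated 1 μM for 16 h; confocal images quantified for mitochondrial length and area.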

For series [4], the system named is HCT-116. Put plainly: Induction of ROS generation in human HCT-116 cells at 0.5 to 1 uM incubated for 16 hrs by CellROX Red staining based confocal microscope analysis. Type of series: functional, cell-based. The settings on record: dose 0.5-1 µM. The gist of the method: (§1)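 HCT116 cells treated 16 h with compound (0.5 or 1 μM where dosed); stained 30 min with MitoTracker Deep Red FM (membrane potential) or CellROX Red FM (ROS); confocal imaging; mean fluorescence intensity quantified from five fields.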

Series [5] has as its system HCT-116. The experiment in a line: Induction of mitochondrial fission in human HCT-116 cells assessed as decrease in DRP1 phosphorylation at S637 at 0.5 to 1 uM incubated for 8 to 24 hrs by immunoblotting analysis. Type of series: functional, cell-based. As to conditions: dose 0.5-1 µM, time 8-24 hrs. The gist of the method: (§2)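 Immunoblot in HCT116 cells: p-DRP1 S616, p-DRP1 S637, DRP1, Mitofusin1, Mitofusin2 and MFF over time (0, 8, 16, 24 h); p-DRP1 S616, S637, DRP1, Mitofusin1 and OPA at 0.5 and 1 μM. β-Actin loading control.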
A general note: In western blotting, separated proteins are transferred to a membrane and probed.

Series [6] relates to HCT-116. The experiment in a line: Induction of mitochondrial fission in human HCT-116 cells assessed as increase in DRP1 phosphorylation at S616 at 0.5 to 1 uM incubated for 8 to 24 hrs by immunoblotting analysis. It is filed as functional, cell-based. The settings on record: dose 0.5-1 µM, time 8-24 hrs. The gist of the method:
as §2

The subject of series [7] is HCT-116. The experiment in a line: Induction of mitochondrial membrane potential loss in human HCT-116 cells at 0.5 to 1 uM incubated for 16 hrs by mitotracker red staining based confocal microscope analysis. Type of series: functional, cell-based. The settings on record: dose 0.5-1 µM. The gist of the method: as §1

Calls of active or inactive are those of the source. The rule behind the calls is not given here.

For 3 compounds, IC50 and Activity results are on record in ChEMBL document CHEMBL5634186, “Structure-Activity Relationship Study of Biselyngbyolide B Reveals Mitochondrial Fission-Induced Cytotoxicity in Cancer” (ACS Med Chem Lett, 2024).

The term IC50 denotes the point on the concentration scale where inhibition reaches its midpoint. `C/C=C/C/C(C)=C\[C@H]1C/C=C/C=C/C[C@H](C)/C=C(\C)[C@@H](O)C/C=C/[C@@H](O)CC(=O)O1`: in series [1], the IC50 at 16 h was 21.6 µM. Also, the IC50 in the series on HCT-116 [2] was 6.9 µM.

With `CCCCC[C@@H]1C/C=C/C=C/C[C@H](C)/C=C(\C)[C@@H](OC)C/C=C/[C@@H](O)CC(=O)O1`, the result in the series on HCT-116 [3] and in the series with HCT-116 [6] was Active. The 50% inhibitory concentration (IC50) at 16 h in series [1] was found to be 20.2 µM. For the same compound, the result in the series on HCT-116 [4], with HCT-116 [5] and with HCT-116 [7] was inactive. In addition, the IC50 in the series on HCT-116 [2] is 23 µM.

On to `C/C=C/C/C(C)=C\[C@@H]1C/C=C/C=C/C[C@H](C)/C=C(\C)[C@@H](OC)C/C=C/[C@@H](O)CC(=O)O1`, for which the IC50 at 16 h in series [1] is 18.1 µM. Besides, in the series on HCT-116 [2], the IC50 came out at 8.9 µM.
